Laboratory results as given in publication PMC10206482 (RSC Advances, 2023).
Converted amounts (≈) assume the structure as drawn.

Columns and labels:
human hepatoma (Huh-7) = test: MTT antiproliferative assay, Huh-7; type: cell-based; details: Huh-7, read-out: Human hepatoma (Huh-7) IC50
Summary of the method: (§1)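 Colorimetric MTT viability readout, run in parallel on human Huh-7 hepatoma, A549 lung adenocarcinoma and MCF-7 breast cancer cells, and on MDCK canine kidney cells as the non-cancerous model. Test compound at four concentrations (0.1, 1, 10, 100 μM), with Taxol as the positive reference. % viability was plotted against concentration, and IC50 was derived as 50% growth inhibition relative to untreated control.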

[1] = test system: lung cell cancer adenocarcinoma (A549); test: MTT antiproliferative assay, A549; type: cell-based; details: Homo sapiens, A549, read-out: Lung cell cancer adenocarcinoma (A549) IC50
Summary of the method: as §1

[2] = test system: Michigan Cancer Foundation-7 breast cancer (MCF-7); test: MTT antiproliferative assay, MCF-7; type: cell-based; details: Homo sapiens, MCF7, read-out: Michigan cancer foundation-7 breast cancer (MCF-7) IC50
Summary of the method: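 Human MCF-7 breast cancer cells were exposed to the test compound at 0.1, 1, 10 and 100 μM, with Taxol as positive reference. Viability was read by MTT and plotted as % cell viability against concentration (μM). IC50 is the concentration giving 50% growth inhibition relative to untreated control cells, taken from the dose–response curve.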

tubulin = test: Tubulin polymerization assay; type: biochemical; details: for Inhibition (%) of tubulin polymerisation: in vitro tubulin inhibition assay; for IC50: read-out: IC50 tubulin polymerisation; for IC50 / IC50 tubulin polymerisation: as printed in Table 2 and results text
Summary of the method: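 Turbidimetric tubulin polymerization, using tubulin at 4 mg ml⁻¹. Test compound came from a 2 mM DMSO stock, diluted with water to final 0.1, 1, 10 and 100 μM. Polymerization was started by moving the reaction from 4 °C to a pre-warmed 37 °C plate. Absorbance at 340 nm was followed kinetically at 37 °C (0.5 cm pathlength). CA-4 served as reference.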

(A549) cells = test: Morphological assessment of A549 cells; type: cell-based, human; details: 100 μM, 48 h, compared to untreated control
Summary of the method: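 Living cells were examined by inverted light microscopy for morphology changes, after exposure to test compound. Comparators were an untreated control and a Taxol-treated positive control.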

mammary tumors = test: In vivo DMBA-induced breast cancer model: tumor size and histopathology; set-up: species or system Wistar rats; details: after treatment, 2 mg per kg per week
[3] = Body weight of tumor-bearing rats during treatment; type: in vivo, Wistar rats; details: 2 mg per kg per week, day 0 to day 42

## COc1cc(/C=C2\CN(C(C)=O)CC3=C2OC(N)=C(C#N)C3c2ccc(O)c(OC)c2)ccc1O (stereo not shown) [3a, (E)-6-Acetyl-2-amino-3-cyano-8-(4-hydroxy-3-methoxybenzylidene)-4-(4-hydroxy-3-methoxyphenyl)-5,6,7,8-tetrahydro-4H-pyrano[3,2-c]pyridine]
Human hepatoma (Huh-7)
  IC50: 3.88 µM
[1]
  IC50: 31.6 µM
[2]
  IC50: 8.87 µM
tubulin
  Inhibition (%) of tubulin polymerisation: 79%
  IC50: 15.6 µM

## COc1cc(/C=C2\CN(C(C)=O)CC3=C2NC(=S)NC3c2ccc(O)c(OC)c2)ccc1O (stereo not shown) [4a, (E)-6-Acetyl-8-(4-hydroxy-3-methoxybenzylidene)-4-(4-hydroxy-3-methoxyphenyl)-1,3,4,5,7,8-hexahydro-2H-pyrido[4,3-d]pyrimidin-2-thione]
Human hepatoma (Huh-7)
  IC50: 2.48 µM
[1]
  IC50: 46.9 µM
[2]
  IC50: 8.01 µM

## CC(=O)N1CC2=C(OC(N)=C(C#N)C2c2ccc(Cl)cc2)/C(=C/c2ccc(Cl)cc2)C1 (stereo not shown) [3c, (E)-6-Acetyl-2-amino-3-cyano-8-(4-chlorobenzylidene)-4-(4-chlorophenyl)-5,6,7,8-tetrahydro-4H-pyrano[3,2-c]pyridine]
Human hepatoma (Huh-7)
  IC50: 17.7 µM
[1]
  IC50: 61.2 µM
[2]
  IC50: 6.38 µM

## CCOc1cc(/C=C2\CN(C(C)=O)CC3=C2NC(=S)NC3c2ccc(O)c(OCC)c2)ccc1O (stereo not shown) [4b, (E)-6-Acetyl-8-(3-ethoxy-4-hydroxybenzylidene)-4-(3-ethoxy-4-hydroxyphenyl)-1,3,4,5,7,8-hexahydro-2H-pyrido[4,3-d]pyrimidin-2-thione]
Human hepatoma (Huh-7)
  IC50: 7.27 µM
[1]
  IC50: 42.3 µM
[2]
  IC50: 16 µM

## CC(=O)O[C@H]1C(=O)[C@@]2(C)[C@H]([C@H](OC(=O)c3ccccc3)[C@]3(O)C[C@H](OC(=O)[C@H](O)[C@@H](NC(=O)c4ccccc4)c4ccccc4)C(C)=C1C3(C)C)[C@]1(OC(C)=O)CO[C@@H]1C[C@@H]2O [Taxol, reference compound]
Human hepatoma (Huh-7)
  IC50: 6.68 µM
[1]
  IC50: 38.1 µM
[2]
  IC50: 12.3 µM
(A549) cells
  Morphological assessment of cells: apparent cell toxicity
Mammary tumors
  Histopathology of mammary gland (H&E): inflammatory cells infiltrates: intensity of inflammatory cells infiltrates decreased
[3]
  Effect on rats' body weights: did not have a significant effect

## CC(=O)N1CC2=C(OC(N)=C(C#N)C2/C=C/c2ccccc2)/C(=C/C=C/c2ccccc2)C1 (stereo not shown) [3d, (E)-6-Acetyl-2-amino-3-cyano-8-((E)-3-phenylallylidene)-4-((E)-styryl)-5,6,7,8-tetrahydro-4H-pyrano[3,2-c]pyridine]
Human hepatoma (Huh-7)
  IC50: 20.7 µM

## CCOc1cc(/C=C2\CN(C(C)=O)CC3=C2OC(N)=C(C#N)C3c2ccc(O)c(OCC)c2)ccc1O (stereo not shown) [3b, (E)-6-Acetyl-2-amino-3-cyano-4-(3-ethoxy-4-hydroxy-phenyl)-8-(3-ethoxy-4-hydroxy-benzylidene)-5,6,7,8-tetrahydro-4H-pyrano[3,2-c]pyridine]
Human hepatoma (Huh-7)
  IC50: 6.54 µM
[1]
  IC50: 15.5 µM
[2]
  IC50: 6.13 µM
tubulin
  IC50 tubulin polymerisation: 4.03 µg/mL (≈ 8 µM)
  Inhibition (%) of tubulin polymerisation: 81%
  IC50: 4.03 µM
(A549) cells
  Morphological assessment of cells: apparent cell toxicity
Mammary tumors
  Histopathology of mammary gland (H&E): inflammatory cells infiltrates: intensity of inflammatory cells infiltrates decreased
[3]
  Effect on rats' body weights: did not have a significant effect

## CCOc1cc(/C=C2\CN(C(C)=O)CC3C2=NN(c2ccccc2)C3c2ccc(O)c(OCC)c2)ccc1O (stereo not shown) [5b, (E)-5-Acetyl-7-(3-ethoxy-4-hydroxybenzylidene)-3-(3-ethoxy-4-hydroxyphenyl)-2-phenyl-2,3,3a,4,6,7-hexahydro-5H-pyrazolo[4,3-c]pyridine]
Human hepatoma (Huh-7)
  IC50: 2.23 µM
[1]
  IC50: 15.2 µM
[2]
  IC50: 9.04 µM
tubulin
  Inhibition (%) of tubulin polymerisation: 70%
  IC50: 12.6 µM

## COc1cc(/C=C2\CN(C(C)=O)CC3C2=NN(c2ccccc2)C3c2ccc(O)c(OC)c2)ccc1O (stereo not shown) [5a, (E)-5-Acetyl-7-(4-hydroxy-3-methoxybenzylidene)-3-(4-hydroxy-3-methoxyphenyl)-2-phenyl-2,3,3a,4,6,7-hexahydro-5H-pyrazolo[4,3-c]pyridine]
Human hepatoma (Huh-7)
  IC50: 5.47 µM
[1]
  IC50: 20.3 µM
[2]
  IC50: 5.27 µM
tubulin
  Inhibition (%) of tubulin polymerisation: 76%
  IC50: 6.06 µM
